Published values collected from several papers.
Target: MAP kinase-activated protein kinase 5 (MAPKAPK5, Homo sapiens, UniProt Q8IW41)
One construct used (Q8IW41 1-473): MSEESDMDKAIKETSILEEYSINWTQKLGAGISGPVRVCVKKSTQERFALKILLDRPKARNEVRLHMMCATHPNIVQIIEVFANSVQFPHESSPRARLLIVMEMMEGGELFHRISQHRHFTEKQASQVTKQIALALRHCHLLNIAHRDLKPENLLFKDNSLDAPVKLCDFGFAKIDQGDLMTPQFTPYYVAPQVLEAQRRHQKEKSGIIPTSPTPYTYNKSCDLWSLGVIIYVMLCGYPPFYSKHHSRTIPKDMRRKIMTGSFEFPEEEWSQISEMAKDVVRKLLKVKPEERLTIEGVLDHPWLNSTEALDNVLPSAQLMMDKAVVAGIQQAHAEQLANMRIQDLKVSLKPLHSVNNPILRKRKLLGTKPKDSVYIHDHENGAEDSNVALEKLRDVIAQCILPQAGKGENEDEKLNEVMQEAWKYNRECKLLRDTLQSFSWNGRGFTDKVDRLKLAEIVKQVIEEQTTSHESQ

SMILES | test | setting | quantity | value
CO[C@@H](C)c1c(Nc2ccc([C@@H](N(C)C(=O)C3CCS(=O)(=O)CC3)C(F)(F)F)cc2)cnc2cc(Cl)nn12 | cell-free assay, competition with immobilised ligand | 1 µM | remaining binding | 100%
CCN(CC)c1ccc(C2=NNC(=O)CC2C)cc1[N+](=O)[O-] (stereo not drawn) | enzyme activity, inhibitor | 10 µM | remaining activity | 104%
N#CCCc1ccc2c(c1)-c1[nH]c3ccc([N+](=O)[O-])cc3c1CC(=O)N2 | cell-free assay | 0.5 µM | remaining signal | 94.3%
COc1cc2ncnc(Nc3ccc(Oc4ccccc4)c(C)c3C)c2cc1OC | enzyme activity, inhibitor | 1 µM | inhibition | -1%
Cc1ccc(NC(=O)c2ccc(C)c(C(F)(F)F)c2)cc1C#Cc1nn(C2CCC(O)CC2)c2ncnc(N)c12 (stereo not drawn) | cell-free assay | 10 µM | remaining signal | 77%
CN1CC(Oc2cnc(C#N)cc2-c2ccn3nc(NC(=O)C4CC4)cc3c2)C1 | enzyme activity, inhibitor | 1 µM | inhibition | -14%
CC1=C(C#N)C(c2ccc3c(c2)c(NC(=O)c2ccccc2C)nn3C)C(C#N)=C(C)N1 | cell-free assay, competition with immobilised ligand | 1 µM | remaining binding | 100%
FC(F)(F)Oc1cccc(-c2cnc3ccc(-c4ccncc4)nn23)c1 | enzyme activity, inhibitor, radiometric | 5 µM | activity vs control | 85%
CCS(=O)(=O)c1cc2cc(C[C@@](O)(CC(C)(C)c3ccc(F)cc3C(N)=O)C(F)(F)F)[nH]c2cn1 | cell-free assay, competition with immobilised ligand | 1 µM | remaining binding | 81%
CC(C)(C)C(=O)c1sc(NC2CCCCC2)nc1N | enzyme activity, inhibitor | 10 µM | remaining activity | 103%
O=C1NC(=O)c2cc(Nc3ccc(F)cc3)c(Nc3ccc(F)cc3)cc21 | cell-free assay | 0.5 µM | remaining signal | 93.4%
COc1cc(/C=C/C(=O)CC(=O)/C=C/c2ccc(O)c(OC)c2)ccc1O | enzyme activity, inhibitor | 1 µM | activity vs control | 101%
Cc1ccc(C(=O)NCc2ccsc2)cc1C#Cc1cn(C(C)C)c2ncnc(N)c12 | enzyme activity, inhibitor | 1 µM | activity vs control | 92%
O=C(Nc1cnn(-c2csc(C(=O)NC3COC3)c2)c1)Nc1c(F)cccc1Cl | enzyme activity, inhibitor | 5 µM | remaining activity | 99.7%
COc1ccc2c(O[C@@H]3C[C@H]4C(=O)N[C@]5(C(=O)O)CC5/C=C\CCCCC[C@H](NC(=O)OC5CCCC5)C(=O)N4C3)cc(-c3csc(NC(=O)C(C)C)n3)nc2c1C (stereo partly drawn) | cell-free assay, competition with immobilised ligand | 1 µM | remaining binding | 88%
COc1cc(Nc2cnc(C#N)c(O[C@H](C)CN(C)C)n2)ncc1-c1cnn(C)c1 | enzyme activity, inhibitor, radiometric | 10 µM | remaining activity | 97%
CCCCN(CCCC)C(=O)CN1C[C@H](c2cc(OC)c3c(c2)OCO3)[C@@H](C(=O)O)[C@@H]1CC(C)(C)CCC | cell-free assay, competition with immobilised ligand | 1 µM | remaining binding | 67.9%
Cc1ccc(Nc2nccc(N(C)c3ccc4c(C)n(C)nc4c3)n2)cc1S(N)(=O)=O | enzyme activity, inhibitor | 0.3 µM | inhibition | -3%
